Results: ChEMBL document CHEMBL2202989, “New adamantane phenylalkylamines with σ-receptor binding affinity and anticancer activity, associated with putative antagonism of neuropathic pain” (J Med Chem, 2012)

Tests used:
[1] = (§1) Growth inhibition of human HUVEC cells after 48 hrs by SRB assay; assay type: cell-based; details: HUVEC cells
In short: (§2)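 Cells grown in RPMI 1640 with 5% heat-inactivated FCS, 2 mM L-glutamine and antibiotics, 37 °C, 5% CO2. Seeded at 3500–30000 cells/well and left 24 h before dosing. DMSO solutions added at 10-fold dilutions from 100 to 0.01 μM for 48 h. Cells TCA-fixed and SRB-stained, absorbance read at 540 nm; GI50 derived against the time-zero plate.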

HUVEC = assay: as §1; assay type: cell-based; details: huvec, 48 h; in short: as §2
HL-60(TB) = assay: Growth inhibition of human HL-60(TB) cells after 48 hrs by SRB assay; assay type: functional; details: HL-60, 48 h; for CC50: read-out: LC50 (the source's name)
In short: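 Cells kept in RPMI 1640 with 5% FCS at 37 °C, 5% CO2, and seeded 24 h before dosing. Compound given from DMSO at 10-fold dilutions, 100 to 0.01 μM, for 48 h. Cells fixed with TCA, stained with SRB, absorbance read at 540 nm. GI50 taken from a time-zero plate.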

PC-3 = assay: Growth inhibition of human PC3 cells after 48 hrs by SRB assay; assay type: functional; details: PC-3, 48 h; for CC50: read-out: LC50 (the source's name); in short: as §2
[2] = (§3) Growth inhibition of human NHDF cells after 48 hrs by SRB assay; assay type: cell-based; details: NHDF cells; in short: as §2
NHDF = assay: as §3; assay type: cell-based; details: nhdf, 48 h; in short: as §2
SK-HEP1 = assay: Growth inhibition of human SKHEP1 cells after 48 hrs by SRB assay; assay type: functional; details: SK-HEP1, 48 h; for CC50: read-out: LC50 (the source's name); in short: as §2
BXPC-3 = assay: Growth inhibition of human BxPC3 cells after 48 hrs by SRB assay; assay type: functional; details: BXPC-3, 48 h; in short: as §2
DU-145 = assay: Growth inhibition of human DU145 cells after 48 hrs by SRB assay; assay type: functional; details: DU-145, 48 h; for CC50: read-out: LC50 (the source's name); in short: as §2
MCF7 = assay: Growth inhibition of human MCF7 cells after 48 hrs by SRB assay; assay type: functional; details: MCF7, 48 h; for CC50: read-out: LC50 (the source's name); in short: as §2
[3] = Growth inhibition of human MSC cells after 48 hrs by SRB assay; assay type: cell-based; in short: as §2
HCT-15 = assay: Growth inhibition of human HCT15 cells after 48 hrs by SRB assay; assay type: functional; details: HCT-15, 48 h; for CC50: read-out: LC50 (the source's name); in short: as §2
U-251 = assay: Growth inhibition of human U251 cells after 48 hrs by SRB assay; assay type: functional; details: U-251, 48 h; for CC50: read-out: LC50 (the source's name); in short: as §2
OVCAR-5 = assay: Growth inhibition of human OVCAR5 cells after 48 hrs by SRB assay; assay type: functional; details: OVCAR-5, 48 h; in short: as §2
MIA PaCa-2 = assay: Growth inhibition of human MIAPaCa2 cells after 48 hrs by SRB assay; assay type: functional; details: MIA PaCa-2, 48 h; in short: as §2
[4] = read-out: LC50 (the source's name)

Compound	GI50 at 48 h [1]	LC50 (HUVEC)	TGI (HUVEC)	GI50 (HL-60(TB))	TGI (HL-60(TB))	CC50 (HL-60(TB))	GI50 (PC-3)	TGI (PC-3)	CC50 (PC-3)	GI50 at 48 h [2]	LC50 (NHDF)	TGI (NHDF)	GI50 (SK-HEP1)	TGI (SK-HEP1)	CC50 (SK-HEP1)	GI50 (BXPC-3)	LC50 (BXPC-3)	TGI (BXPC-3)	GI50 (DU-145)	TGI (DU-145)	also measured
c1ccc(C(c2ccc(CN3CCNCC3)cc2)C23CC4CC(CC(C4)C2)C3)cc1 (stereo not drawn)	2.91 µM	17.43 µM	5.98 µM	0.00448 µM	0.00759 µM	0.1 µM	3.89 µM	7.52 µM	0.0692 µM	3.66 µM	9.73 µM	6.69 µM	3.51 µM	6.17 µM	0.00884 µM	4.3 µM	0.00951 µM	6.9 µM	4.23 µM	17.8 µM	CC50 (DU-145): 0.0392 µM; GI50 (MCF7): 2.45 µM; TGI (MCF7): 5.51 µM; CC50 (MCF7): 0.00857 µM; TGI [3]: 3.14 µM; GI50 (HCT-15): 3.28 µM; TGI (HCT-15): 5.76 µM; CC50 (HCT-15): 0.00824 µM; GI50 (U-251): 3.41 µM; TGI (U-251): 5.92 µM; CC50 (U-251): 0.00843 µM
c1ccc(C(c2ccc(CN3CCCCC3)cc2)C23CC4CC(CC(C4)C2)C3)cc1 (stereo not drawn)	5.11 µM	72.47 µM	21.7 µM	0.00591 µM	0.0729 µM	0.1 µM	6.07 µM	26.2 µM	0.0813 µM	23.7 µM	81.19 µM	52.5 µM	7.46 µM	38.4 µM	0.0822 µM	15.8 µM	0.0874 µM	51.6 µM	8.98 µM	47.3 µM	GI50 (OVCAR-5): 31.1 µM; TGI (OVCAR-5): 60.8 µM; CC50 (OVCAR-5; [4]): 0.0915 µM; GI50 (MIA PaCa-2): 7.98 µM; TGI (MIA PaCa-2): 43.2 µM; CC50 (MIA PaCa-2; [4]): 0.0813 µM; CC50 (DU-145): 0.089 µM; GI50 (MCF7): 8.89 µM; TGI (MCF7): 43 µM; CC50 (MCF7): 0.0806 µM; TGI [3]: 20.1 µM; GI50 (HCT-15): 8.8 µM; TGI (HCT-15): 79 µM; CC50 (HCT-15): 0.1 µM; GI50 (U-251): 8.6 µM; TGI (U-251): 40.2 µM; CC50 (U-251): 0.0758 µM
